The source made the active and inactive calls. The rule behind the calls is not given here.
Assays:
A549 [1] = test: Antiproliferative activity against human A549 cells expressing wild type p53 after 72 hrs by CellTitre-Glo assay; format: functional, cell-based
Procedure, shortened: (§1)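 Cell lines exposed to compound for 72 h; viability read by CellTiter-Glo and IC50 derived. p53 coding-region mutation status of each line established by direct sequencing.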

NCI-H292 = test: Antiproliferative activity against human NCI-H292 cells expressing wild type p53 after 72 hrs by CellTitre-Glo assay; format: functional, cell-based; procedure, shortened: as §1
UACC-62 = test: Antiproliferative activity against human UACC62 cells expressing wild type p53 after 72 hrs by CellTitre-Glo assay; format: functional, cell-based; procedure, shortened: as §1
WM-115 = test: Antiproliferative activity against human WM115 cells expressing wild type p53 after 72 hrs by CellTitre-Glo assay; format: functional, cell-based; procedure, shortened: as §1
LOX IMVI = test: Antiproliferative activity against human LOXIMVI cells expressing wild type p53 after 72 hrs by CellTitre-Glo assay; format: functional, cell-based; procedure, shortened: as §1
[2] = Antiproliferative activity against human HCT116 cells expressing wild type p53 after 72 hrs by CellTitre-Glo assay; format: functional, cell-based; details: HCT-116, 72 h
Procedure, shortened: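 Cancer cell lines of known p53 coding-region status (checked by direct sequencing) were exposed to the compound for 72 h. Viability was read with CellTiter-Glo, and the IC50 was taken from these readings.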

[3] = target: Tumour suppressor p53/oncoprotein Mdm2 (Homo sapiens, UniProt Q00987); test: Inhibition of MDM2/p53 interaction in human HCT116 cells assessed as activation of p53 transcription by luciferase reporter gene assay; format: cell-based, HCT-116
Procedure, shortened: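 p53 transcriptional activation measured in HCT116 cells with a p53 response element–driven luciferase reporter (P53RE-Luc).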

SJSA-1 [4] = test: Induction of apoptosis in human SJSA1 cells assessed as caspase 3/7 activation; format: functional, cell-based
[5] = Permeability from apical to basolateral side in human Caco2 cells; format: ADME, cell-based; details: Caco-2, read-out: permeability
SJSA-1 [6] = test: Selectivity ratio of IC50 for human SK-UT-1 cells harboring mutant p53 to IC50 for human SJSA1 cells expressing wild type p53; format: functional
Procedure, shortened: (§2)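 Ratio of two IC50s, each from a 72 h CellTiter-Glo viability assay. p53 coding-region status was confirmed by direct sequencing. The ratio is p53-mutant (SK-UT-1) or p53-null (H1299) IC50 divided by wild-type p53 (SJSA-1 or HCT116) IC50.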

SJSA-1 [7] = test: Selectivity ratio of IC50 for p53 null human H1299 cells to IC50 for human SJSA1 cells expressing wild type p53; format: functional; procedure, shortened: as §2
[8] = Intrinsic clearance in human liver microsomes; format: ADME; details: read-out: CLH
Canis familiaris = test: Dose normalized AUC (0 to 24 hrs) in dog at 1 mg/kg, po administered as single dose; format: ADME, organism-based, Canis lupus familiaris; details: in vivo
Procedure, shortened: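 Single oral dose of 1 mg/kg. Vehicle was 20% HPBCD for mouse and 0.4% HPMC for dog and monkey. Plasma AUC over 0–24 h, dose-normalized, reported in μM·h.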

[9] = Clearance in mouse at 2 mg/kg, iv; format: ADME, organism-based; details: in vivo
[10] = Clearance in monkey at 1 mg/kg, iv; format: ADME, organism-based, Macaca mulatta; details: rhesus monkey, in vivo
[11] = Clearance in dog at 1 mg/kg, iv; format: ADME, organism-based, Canis lupus familiaris; details: in vivo
Cytochrome P450 3A4 = Cytochrome P450 3A4 (Homo sapiens, UniProt P08684); test: Inhibition of CYP3A4 (unknown origin); format: ADME
[12] = Antitumor activity against human SJSA1 cells xenografted in nude mouse assessed as tumor growth inhibition at 100 mg/kg, po qd administered with cycle of 3 days on, 4 days off for 30 days relative to control; format: functional; details: SJSA-1, po, read-out: TGI
Procedure, shortened: (§3)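 Nude mice bearing SJSA-1 osteosarcoma xenografts, n = 5 per group. Oral dosing in 20% HPBCD, given either intermittently (daily, 3 days on/4 days off) or continuously daily. Body weight was monitored against a vehicle control group.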

[13] = Antitumor activity against human SJSA1 cells xenografted in nude mouse assessed as tumor growth inhibition at 200 mg/kg, po qd continuously for 30 days relative to control; format: functional; details: SJSA-1, po, 720 h, read-out: TGI; procedure, shortened: as §3
Mus musculus = test: Toxicity in nude mouse xenografted with human SJSA1 cells assessed as body weight loss at 100 to 200 mg/kg, po qd continuously for 30 days; format: organism-based, SJSA-1; details: in vivo, 720 h
Procedure, shortened: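 Nude mice bearing SJSA-1 osteosarcoma xenografts, n = 5 per group. Dosing was oral in 20% HPBCD, either continuous daily at 100 and 200 mpk or intermittent (daily for 3 days on, 4 days off). Body weight was compared against a vehicle-control group.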

A549 [14] = test: Antitumor activity against human A549 cells xenografted in nude mouse assessed as tumor growth inhibition at 100 mg/kg, po qd administered with cycle of 3 days on, 4 days off for 30 days relative to control; format: functional; details: read-out: TGI
Procedure, shortened: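 Mice bearing A549 NSCLC xenografts. The test agent was given orally, either daily or intermittently (daily for 3 days, then 4 days off). Paclitaxel was given at 20 mg/kg ip weekly, alone or in combination. Read-out was tumor growth inhibition.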

A2780 [15] = test: Antitumor activity against human A2780 cells xenografted in nude mouse harboring wild type p53 assessed as tumor growth inhibition at 50 mg/kg, po bid continuously for 15 days relative to control; format: functional; details: 360 h, read-out: TGI
Procedure, shortened: (§4)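 Wild-type p53 mice bearing A2780 ovarian xenografts. The test agent was given at 50 mg/kg orally twice daily, continuously. Docetaxel was given at 40 mg/kg ip weekly, twice in total. Each was given alone and in combination. Read-out was tumor growth inhibition.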

MES-SA = test: Antiproliferative activity against human MES-SA cells expressing wild type p53 after 72 hrs by CellTitre-Glo assay; format: functional, cell-based; procedure, shortened: as §1
CAKI-1 = test: Antiproliferative activity against human Caki1 cells expressing wild type p53 after 72 hrs by CellTitre-Glo assay; format: functional, cell-based; procedure, shortened: as §1
MCF7 = test: Antiproliferative activity against human MCF7 cells expressing wild type p53 after 72 hrs by CellTitre-Glo assay; format: functional, cell-based; procedure, shortened: as §1
BC1 = test: Antiproliferative activity against human BC1 cells expressing wild type p53 after 72 hrs by CellTitre-Glo assay; format: functional, cell-based; procedure, shortened: as §1
Daudi = test: Antiproliferative activity against human Daudi cells expressing wild type p53 after 72 hrs by CellTitre-Glo assay; format: functional, cell-based; procedure, shortened: as §1
MOLT-3 = test: Antiproliferative activity against human MOLT3 cells expressing wild type p53 after 72 hrs by CellTitre-Glo assay; format: functional, cell-based; procedure, shortened: as §1
CESS = test: Antiproliferative activity against human CESS cells expressing wild type p53 after 72 hrs by CellTitre-Glo assay; format: functional, cell-based; procedure, shortened: as §1
KU812 = test: Antiproliferative activity against human KU812 cells expressing wild type p53 after 72 hrs by CellTitre-Glo assay; format: functional, cell-based; procedure, shortened: as §1
A2780 [16] = test: Antitumor activity against human A2780 cells xenografted in nude mouse harboring wild type p53 assessed as tumor growth inhibition at 50 mg/kg, po bid continuously for 15 days coadministered with 40 mg/kg, ip, once weekly docetaxel relative to control; format: functional; procedure, shortened: as §4
CMLT1 = test: Antiproliferative activity against human CMLT1 cells expressing wild type p53 after 72 hrs by CellTitre-Glo assay; format: functional, cell-based; procedure, shortened: as §1
MOLM-13 = test: Antiproliferative activity against human MOLM13 cells expressing wild type p53 after 72 hrs by CellTitre-Glo assay; format: functional, cell-based; procedure, shortened: as §1
SR = test: Antiproliferative activity against human SR cells expressing wild type p53 after 72 hrs by CellTitre-Glo assay; format: functional, cell-based; procedure, shortened: as §1

Chain of Cytochrome P450 3A4 (P08684 whole entry): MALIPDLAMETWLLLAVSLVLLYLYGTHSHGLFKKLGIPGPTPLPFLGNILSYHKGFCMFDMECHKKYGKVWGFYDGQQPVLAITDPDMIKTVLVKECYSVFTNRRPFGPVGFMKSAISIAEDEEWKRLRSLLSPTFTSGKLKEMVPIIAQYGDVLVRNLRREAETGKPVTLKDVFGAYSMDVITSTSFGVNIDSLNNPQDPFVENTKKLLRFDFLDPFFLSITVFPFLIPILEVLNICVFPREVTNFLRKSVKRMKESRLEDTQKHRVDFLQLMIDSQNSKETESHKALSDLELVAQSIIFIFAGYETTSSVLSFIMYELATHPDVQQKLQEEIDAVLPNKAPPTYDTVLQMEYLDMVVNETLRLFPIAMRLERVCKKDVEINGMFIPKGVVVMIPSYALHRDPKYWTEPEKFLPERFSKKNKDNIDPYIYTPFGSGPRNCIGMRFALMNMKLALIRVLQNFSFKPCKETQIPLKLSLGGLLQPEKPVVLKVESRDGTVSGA
Chain of Tumour suppressor p53/oncoprotein Mdm2 (P04637 whole entry): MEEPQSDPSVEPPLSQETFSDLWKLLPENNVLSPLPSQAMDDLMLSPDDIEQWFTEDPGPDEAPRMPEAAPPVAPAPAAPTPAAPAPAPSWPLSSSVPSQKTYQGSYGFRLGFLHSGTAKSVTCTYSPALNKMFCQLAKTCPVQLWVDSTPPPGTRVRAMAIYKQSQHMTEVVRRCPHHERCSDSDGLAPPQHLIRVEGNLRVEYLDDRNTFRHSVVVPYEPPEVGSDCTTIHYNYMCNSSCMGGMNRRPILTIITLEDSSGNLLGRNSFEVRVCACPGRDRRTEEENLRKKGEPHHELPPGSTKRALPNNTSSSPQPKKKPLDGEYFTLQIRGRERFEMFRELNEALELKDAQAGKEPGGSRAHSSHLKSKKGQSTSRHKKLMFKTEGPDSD
Chain of Tumour suppressor p53/oncoprotein Mdm2 (Q00987 whole entry): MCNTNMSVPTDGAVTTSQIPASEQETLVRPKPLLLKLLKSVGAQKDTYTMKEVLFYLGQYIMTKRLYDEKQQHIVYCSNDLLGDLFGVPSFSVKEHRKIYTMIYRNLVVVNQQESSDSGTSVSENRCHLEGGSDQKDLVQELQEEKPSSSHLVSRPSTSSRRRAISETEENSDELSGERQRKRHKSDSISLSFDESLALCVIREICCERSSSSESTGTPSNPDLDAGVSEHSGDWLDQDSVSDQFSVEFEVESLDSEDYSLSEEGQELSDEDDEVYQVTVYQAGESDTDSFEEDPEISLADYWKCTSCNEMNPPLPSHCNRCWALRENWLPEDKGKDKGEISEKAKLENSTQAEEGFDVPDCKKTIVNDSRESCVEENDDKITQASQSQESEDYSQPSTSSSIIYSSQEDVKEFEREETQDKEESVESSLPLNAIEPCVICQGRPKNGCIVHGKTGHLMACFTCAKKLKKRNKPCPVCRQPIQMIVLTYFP

In the case of CCC[C@H]1N(C(=O)c2cnccc2C(F)(F)F)CCC[C@@]1(Oc1csc(C(F)(F)F)c1)C(=O)N1CCN(c2ccccc2OCCCC(=O)O)CC1, the Activity (A549 [1]) is reported as “Active”, the Activity (NCI-H292) is reported as “Active” and the Activity (UACC-62) is reported as “Active”. The Activity (WM-115) was “Active”, the Activity (LOX IMVI) was “Active” and the IC50 [2] was 0.18 µM. The EC50 [3] was 0.1 µM, the IC50 (SJSA-1 [4]) was 0.09 µM and the Papp A→B [5] was 180 nm/s. The “Ratio IC50” value (SJSA-1 [6]) was over 500, the “Ratio IC50” value (SJSA-1 [7]) was over 500 and the CLint scaled [8] was 0.18 L/h/kg. For the same molecule, the AUC/dose (Canis familiaris) was 5.8 µM·h, the clearance [9] was 7.98 L/h/kg and the clearance [10] was 1.38 L/h/kg. It also gave a clearance [11] of 0.246 L/h/kg, an IC50 (Cytochrome P450 3A4) of over 50 µM and an inhibition in vivo at 100 mg/kg [12] of 31%. The inhibition in vivo at 200 mg/kg [13] was 60%, the Activity (Mus musculus) was “Non-toxic” and the inhibition in vivo at 100 mg/kg (A549 [14]) was 27%. For the same molecule, the inhibition in vivo at 50 mg/kg (A2780 [15]) was 41%, the Activity (MES-SA) was “Active” and the Activity (CAKI-1) was “Active”. For the same molecule, the Activity (MCF7) was “Active”, the Activity (BC1) was “Active” and the Activity (Daudi) was “Active”. For the same molecule, the Activity (MOLT-3) was “Active”, the Activity (CESS) was “Active” and the Activity (KU812) was “Active”. The TGI (A2780 [16]) was 81%, the Activity (CMLT1) was “Active” and the Activity (MOLM-13) was “Active”. For the same molecule, the Activity (SR) was “Active”.

Reference: ChEMBL document CHEMBL3804796, “Discovery of Novel 3,3-Disubstituted Piperidines as Orally Bioavailable, Potent, and Efficacious HDM2-p53 Inhibitors” (ACS Med Chem Lett, 2016)
